This is an account of results in ChEMBL document CHEMBL6182827 (RSC Med Chem, 2025).

What is called Ki is the dissociation constant of the complex between target and ligand, obtained from inhibition or displacement.

The source made the active and inactive calls. No cut-off for these calls is given here.

For data set [1], the target named is Sigma non-opioid intracellular receptor 1 (Rattus norvegicus, UniProt Q9R0C9). In words: Displacement of [3H]-pentazocine from sigma 1 receptor in male Sprague-Dawley rat liver membrane assessed as inhibition constant by liquid scintillation counter analysis. The class given is cell membranes. (Displacement assays read how much labelled ligand stays bound in the presence of the test substance.)
Sequence of Sigma non-opioid intracellular receptor 1 (Q9R0C9 whole entry): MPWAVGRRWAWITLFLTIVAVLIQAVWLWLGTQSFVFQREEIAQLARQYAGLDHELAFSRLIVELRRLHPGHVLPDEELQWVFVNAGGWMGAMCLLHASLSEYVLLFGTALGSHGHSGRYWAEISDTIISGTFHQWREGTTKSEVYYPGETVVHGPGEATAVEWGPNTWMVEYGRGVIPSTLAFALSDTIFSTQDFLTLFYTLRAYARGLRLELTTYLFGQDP

Data set [2] addresses T1, Sigma intracellular receptor 2 (Rattus norvegicus, UniProt Q5U3Y7).
T1 sequence (Q5U3Y7 whole entry): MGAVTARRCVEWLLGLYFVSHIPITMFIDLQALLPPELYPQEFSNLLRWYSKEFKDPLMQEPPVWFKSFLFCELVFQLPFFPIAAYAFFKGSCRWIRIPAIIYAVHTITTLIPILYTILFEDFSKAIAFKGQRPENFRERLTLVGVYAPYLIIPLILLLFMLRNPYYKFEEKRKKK
Kind of data set: Displacement of [3H]-DTG from sigma 2 receptor in male Sprague-Dawley rat liver membrane assessed as inhibition constant in presence of pentazocine by liquid scintillation counter analysis. The class given is cell membranes.

For a further data set, the target named is Mu-type opioid receptor (Rattus norvegicus, UniProt P33535). In words: Displacement of [3H]-DAMGO from MOR in male Sprague-Dawley rat brain membrane assessed as inhibition constant incubated for 45 mins by liquid scintillation counter analysis. It counts as cell membranes.
Sequence of Mu-type opioid receptor (P33535 whole entry): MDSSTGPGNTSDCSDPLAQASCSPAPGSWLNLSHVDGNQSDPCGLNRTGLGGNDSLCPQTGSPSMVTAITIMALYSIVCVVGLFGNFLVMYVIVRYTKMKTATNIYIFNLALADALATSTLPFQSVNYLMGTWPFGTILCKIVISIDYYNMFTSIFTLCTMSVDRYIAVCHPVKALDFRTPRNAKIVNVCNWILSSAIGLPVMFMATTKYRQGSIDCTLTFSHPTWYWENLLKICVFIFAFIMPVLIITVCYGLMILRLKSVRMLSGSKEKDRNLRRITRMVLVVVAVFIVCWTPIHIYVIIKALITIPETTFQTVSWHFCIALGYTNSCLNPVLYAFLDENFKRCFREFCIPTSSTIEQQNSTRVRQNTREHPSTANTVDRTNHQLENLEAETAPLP
The target in data set [3] is Delta-type opioid receptor (Rattus norvegicus, UniProt P33533). In words: Displacement of [3H]-Deltorphin from DOR in male Sprague-Dawley rat brain membrane assessed as inhibition constant incubated for 45 mins by liquid scintillation counter analysis. The class given is cell membranes.
Sequence of Delta-type opioid receptor (P33533 whole entry): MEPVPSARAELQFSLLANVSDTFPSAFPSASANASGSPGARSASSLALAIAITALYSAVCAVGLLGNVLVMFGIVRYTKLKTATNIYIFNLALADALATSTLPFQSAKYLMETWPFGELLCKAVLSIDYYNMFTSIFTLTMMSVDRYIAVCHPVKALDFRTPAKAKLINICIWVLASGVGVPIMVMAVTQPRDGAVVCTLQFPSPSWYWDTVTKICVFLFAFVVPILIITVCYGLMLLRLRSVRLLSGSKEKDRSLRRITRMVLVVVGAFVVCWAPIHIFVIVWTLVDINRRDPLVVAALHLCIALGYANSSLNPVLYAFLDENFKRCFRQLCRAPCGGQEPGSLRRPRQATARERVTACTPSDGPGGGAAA
For data set [4], the target named is Kappa-type opioid receptor (Cavia porcellus, UniProt P41144). In words: Displacement of [3H]-U69593 from KOR in male Dunkin-Hartley guinea pig brain membrane assessed as inhibition constant incubated for 30 mins by liquid scintillation counter analysis. The class given is cell membranes.
Sequence of Kappa-type opioid receptor (P41144 whole entry): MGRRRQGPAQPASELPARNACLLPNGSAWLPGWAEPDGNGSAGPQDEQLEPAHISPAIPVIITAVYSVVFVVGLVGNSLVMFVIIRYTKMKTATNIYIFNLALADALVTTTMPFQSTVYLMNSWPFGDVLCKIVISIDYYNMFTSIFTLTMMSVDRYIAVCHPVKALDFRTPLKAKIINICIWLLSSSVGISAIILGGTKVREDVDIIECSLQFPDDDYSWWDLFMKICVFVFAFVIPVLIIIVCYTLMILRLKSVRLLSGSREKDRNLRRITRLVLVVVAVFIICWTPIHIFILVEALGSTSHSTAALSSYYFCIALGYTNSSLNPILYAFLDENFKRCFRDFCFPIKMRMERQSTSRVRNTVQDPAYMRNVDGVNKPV
The nature of data set [5]: Chemical stability of the compound in aqueous phosphate buffer at pH 7.4 assessed as half life at 200 uM by RP-HPLC analysis. The class given is physicochemical. The conditions noted are these: pH 7.4, 200 µM. In short, it runs like this: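 A 10 mM DMSO stock was added to pH 7.4 phosphate buffer prewarmed to 37 °C (final 200 μM) and held at 37 ± 0.5 °C for up to 300 min. Aliquots were mixed 1:1 with acetonitrile (100 μM), filtered and run on C18 RP-HPLC with DAD at 285 nm against a 10–250 μM calibration curve. Duplicates; t1/2 from a one-phase exponential decay fit.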

Data set [6] in a line: Stability of the compound in C57 mouse plasma assessed as retention time at 200 uM measured up to 60 mins by RP-HPLC analysis. The class given is ADME, cell-free. The conditions noted are these: 1 h. In a few lines:
(§1)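 A 10 mM DMSO stock was added to C57 mouse plasma prewarmed to 37 °C (final 200 μM) and held at 37 ± 0.5 °C. Samples taken at 0, 1, 5, 20 and 60 min were deproteinized 1:1 with acetonitrile containing 0.1% HCOOH (100 μM), centrifuged, filtered, and analysed by C18 RP-HPLC-DAD. Duplicates; t1/2 from a one-phase exponential decay fit with the plateau fixed at 0.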

Data set [7] in a line: Stability of the compound in C57 mouse plasma at 200 uM measured up to 5 mins by RP-HPLC analysis. The class given is ADME, cell-free. In a few lines:
as §1

Data set [8] can be described thus: Stability of the compound in C57 mouse plasma at 200 uM measured at >= 20 mins by RP-HPLC analysis. The class given is ADME, cell-free. In short, it runs like this: as §1
Data set [9] is described as follows: Stability of the compound in C57 mouse plasma assessed as half life at 200 uM measured up to 60 mins by RP-HPLC analysis. The conditions noted are these: 1 h. It counts as ADME, cell-free. In short, it runs like this:
as §1

Data set [10] has as its system Mus musculus. Kind of data set: Antinociceptive activity in formalin-induced male CD1 mouse model assessed as effect on nociceptive behavior by measuring rapid pain response (phase I) at 3 to 7 mg/kg, ip pre-administered with compound for 20 mins followed by formalin induction and measured for 1 hrs. The following applies: dose 3-7 mg/kg, time 80.0 min. The class given is functional, organism-based. In short, it runs like this:
(§2)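 Male CD1 mice, 8–12 weeks, randomized and acclimated 20 min. Drug in saline with 0.5% v/v DMSO given i.p. 20 min before formalin (5%, 10 μL) into the right hind-paw plantar surface. Licking, flicking or shaking of the injected paw recorded every 5 min for 1 h by a blinded observer.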

Data set [11] deals with Mus musculus. Kind of data set: Antinociceptive activity in formalin-induced male CD1 mouse model assessed as effect on nociceptive behavior by measuring behavioral pain (phase II) at 3 mg/kg, ip pre-administered with compound for 20 mins followed by formalin induction and measured for 1 hrs. The conditions noted are these: time 80.0 min. It counts as functional, organism-based. In short, it runs like this:
as §2

Data set [12] relates to Mus musculus. In words: Antinociceptive activity in formalin-induced male CD1 mouse assessed as reduction in nociceptive behavior by measuring decrease in flinches at behavioral pain phase (II) at 5 to 7 mg/kg, ip pre-administered with compound for 20 mins followed by formalin induction and measured for 1 hrs. It counts as functional, organism-based. The conditions noted are these: dose 5-7 mg/kg, time 80.0 min. In short, it runs like this: as §2

In data set [13] the test system is Mus musculus. Kind of data set: Antinociceptive activity in formalin-induced male CD1 mouse assessed as reduction in nociceptive behavior by measuring decrease in lifting/licking time at behavioral pain phase (II) at 5 to 7 mg/kg, ip pre-administered with compound for 20 mins followed by formalin induction and measured for 1 hrs. The class given is functional, organism-based. The conditions noted are these: dose 5-7 mg/kg, time 80.0 min. In a few lines:
as §2

In the case of `CCOC(=O)C(CCCN1CC[C@]2(C)c3cc(O)ccc3C[C@H]1[C@H]2C)c1ccccc1` (mixture of isomers), the Ki in data set [1] is 594 nM; in data set [2], > 10 µM; on Mu-type opioid receptor, > 5 µM; in [3] it was > 5 µM; in [4], > 5 µM.
For `C[C@@H]1[C@@H]2Cc3ccc(O)cc3[C@@]1(C)CCN2CCCC(=O)O`, the Ki in data set [1] is > 10000 nM; in [2] it was > 10 µM; on Mu-type opioid receptor, > 5 µM; in data set [3], > 5 µM; in data set [4], > 5 µM.
In the case of `CCOC(=O)C(CN1CC[C@]2(C)c3cc(O)ccc3C[C@H]1[C@H]2C)c1ccccc1` (mixture of isomers), the Ki in data set [1] is > 10000 nM; in data set [2] it was > 10 µM; at Mu-type opioid receptor, > 5 µM; in data set [3], > 5 µM; in data set [4] it was > 5 µM.
As for `C[C@@H]1[C@@H]2Cc3ccc(O)cc3[C@@]1(C)CCN2CCC(=O)O`, the Ki is > 10000 nM in [1]; > 10 µM in [2]; > 5 µM on Mu-type opioid receptor; > 5 µM in [3]; > 5 µM in [4].
In the case of `C[C@@H]1[C@@H]2Cc3ccc(O)cc3[C@@]1(C)CCN2CC(C(=O)O)c1ccccc1` (mixture of isomers), the inhibition constant Ki in [1] was 664 nM; in data set [2] it was > 10 µM; at Mu-type opioid receptor it was > 5 µM; in [3], > 5 µM; in data set [4] it was > 5 µM.
Regarding `C[C@@H]1[C@@H]2Cc3ccc(O)cc3[C@@]1(C)CCN2CCCC(C(=O)O)c1ccccc1` (mixture of isomers), the Ki in [1] was > 10000 nM; in data set [2], > 10 µM; on Mu-type opioid receptor it was > 5 µM; in data set [3], > 5 µM; in [4], > 5 µM.
As for `COC(=O)CCN1CC[C@]2(C)c3cc(O)ccc3C[C@H]1[C@H]2C`, the Ki in data set [1] is > 10000 nM; in data set [2], > 10 µM; on Mu-type opioid receptor, > 5 µM; in data set [3] it was > 5 µM; in data set [4], > 5 µM.
Turning to `COC(=O)CCCN1CC[C@]2(C)c3cc(O)ccc3C[C@H]1[C@H]2C`, the Ki in [1] is 159 nM; in data set [2], > 10 µM; at Mu-type opioid receptor it was > 5 µM; in [3], > 5 µM; in [4] it was > 5 µM.
Take `CCOC(=O)C(CCN1CC[C@]2(C)c3cc(O)ccc3C[C@H]1[C@H]2C)c1ccccc1` (mixture of isomers): the Ki in data set [1] was 27.5 nM; in data set [2], > 1 µM; at Mu-type opioid receptor it was > 5 µM; in data set [3] it was > 5 µM; in data set [4] it was > 5 µM. Moreover, the t1/2 in data set [5] amounted to 300 min; in data set [9], 31.07 min. In addition, in [6], the Retention_time stood at 10.52 min. The Stability entry in [7] is given as “Stable”; in data set [8], “Unstable”. In addition, the Activity entry with Mus musculus [10] and with Mus musculus [11] was “Not active; Compound Did Not Significantly Modify Licking And Flicking/Shanking Time Of Injected Paw” throughout. In addition, the result in the data set on Mus musculus [12] and in the data set with Mus musculus [13] was Active.
Regarding `C[C@@H]1[C@@H]2Cc3ccc(O)cc3[C@@]1(C)CCN2CCC(C(=O)O)c1ccccc1` (mixture of isomers), the Ki in [1] is > 10000 nM; in data set [2], > 10 µM; on Mu-type opioid receptor, > 5 µM; in [3], > 5 µM; in [4], > 5 µM.
